Activity calls are given as the source filed them. No cut-off for these calls is given here.

The target of test [1] is T1, NAD(P)H dehydrogenase [quinone] 1 (Homo sapiens, UniProt P15559). As to the kind of experiment: Binding affinity to NQO1 in human A549 cells at 10 uM incubated for 10 mins by DAPI staining based fluorescence microscopy imaging. In kind it is cell-based. Put shortly: (§1)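 A549 cells were rinsed with serum-free medium. Probe, from a 10 mM DMSO stock diluted in serum-free medium, was applied at 10 or 50 μM for 10 min at 37 °C, then washed off. For the inhibition condition, 10 μM DIC was co-incubated with the probe under the same conditions. Nuclei were stained with DAPI and cells imaged by laser scanning confocal microscopy.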

The target in test [2] is T1, NAD(P)H dehydrogenase [quinone] 1. Description: Binding affinity to recombinant human NQO1 by fluorescence polarization competition assay. An outline of the steps: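 Fluorescence polarization was read at 485 nm excitation and 535 nm emission in HEPES buffer. Free-probe mP was first measured over a range of probe concentrations without protein. For competition, wells held varying probe concentrations with NQO1 added from a 100 nM solution. IC50 was taken from a plot of % inhibition against concentration.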
For orientation: In fluorescence polarisation assays a small probe gives low polarisation when free and higher when bound to something large.

Test [3] shares this target. As to the kind of experiment: Binding affinity to NQO1 in human A549 cells at 10 uM incubated for 10 mins in presence of 10 uM DIC by DAPI staining based fluorescence microscopy imaging. Format: cell-based. An outline of the steps: as §1
For test [4] the target is unchanged. Description: Binding affinity to NQO1 in human A549 cells at 50 uM incubated for 10 mins by DAPI staining based fluorescence microscopy imaging. Format: cell-based. Put shortly:
as §1

For test [5] the target is unchanged. As to the kind of experiment: Inhibition of recombinant human NQO1 assessed as reduction in oxidation of NADPH to NADP+ using b-lap as substrate and NADPH in presence of 0.14% (w/v) BSA.
The target is the same in test [6]. As to the kind of experiment: Binding affinity to NQO1 in human A549 cells at 50 uM incubated for 10 mins in presence of 10 uM DIC by DAPI staining based fluorescence microscopy imaging. Format: cell-based. Put shortly: as §1

Usually EC50 stands for the concentration needed to bring the measured effect to its halfway point. A word on the IC50: it is the concentration that inhibits the measured activity by half. With `O=C1OC2(c3ccc(O)cc3Oc3cc(O)ccc32)c2ccc(NC(=S)NCCCCCCOc3ccc(/C=C/C(=O)c4c(O)c5ccccc5oc4=O)cc3)cc21`, the result in test [1] and in test [4] was Active. In test [2], the EC50 was 2.95 µM. Further, the result in test [3] and in test [6] was inactive. Further, in test [5], the IC50 stood at 0.98 µM.

Source of the values: ChEMBL document CHEMBL4265867, “Affinity-based small fluorescent probe for NAD(P)H:quinone oxidoreductase 1 (NQO1). Design, synthesis and pharmacological evaluation” (Eur J Med Chem, 2017).
